Compound activity deposited in PubChem by Sanford-Burnham Center for Chemical Genomics.
Shown are actives, neighbours in structure and some others; about 1.8% of the full set was active somewhere.
H9c2 TAG inh – inhibitors of triacylglycerol accumulation | hit rate 0.66% among 230,000 | AID 651582 | inhibition, % at 12.5 µM | H9c2 cells, Nile Red lipid (TAG) fluorescence; cells loaded with 200 µM oleic acid;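 active means pattern-corrected inhibition of lipid staining of at least 50% with the nuclear-stain viability signal not falling by more than 50%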;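 further: 0% = DMSO wells and 100% = triacsin C control wells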
Gli-Sufu antag – antagonists of Gli-Sufu signaling; inhibition, % at 5 µM; AID 588413; Sufu-KO-LIGHT fibroblasts, Gli luciferase reporter luminescence; hit rate 0.74% among 340,000;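 active means inhibition above about 55%, limit read from the data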;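 further: 0% = DMSO-treated cells and 100% = wells with medium but no cells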
697 NFkB inh – lowers PMA/ionomycin-induced NF-kB signal in 697 B cells; 697 B-cell NF-kB luciferase reporter, 16 h; hit rate 0.33% among 330,000; inhibition, % at 4 µM; AID 435022; in the data active means inhibition above about 35%
Lipid droplet – modulators of hepatic lipid droplet formation. hit rate 0.4% among 240,000. AML12 mouse hepatocytes, oleate lipid droplets, BODIPY imaging. inhibition, % at 6.5 µM;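 active means lipid droplet intensity inhibited by at least 50%, with more than 500 cells counted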
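Technique: fluorescence imaging, 20x objective, two fields per well / Assay system: AML12 hepatocytes (mouse) / Measure: % inhibition of lipid droplet signal / Doses: 6.5 µM single-point dosing / Incubation: overnight exposure / Reagent: 100 µM oleic acid challenge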
hiPSC survival – enhancers of human iPSC single-cell survival. hiPSC single-cell survival, ATPlite luminescence; 100% = ROCK inhibitor wells, 0% = DMSO. survival enhancement, % at 20 µM. hit rate 0.044% among 360,000; in the data active means survival enhancement above about 18%;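 further: cells exposed to compounds for 16 hours before the ATP read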
Jurkat NFkB inh – lowers PMA/ionomycin-induced NF-kB signal in Jurkat cells. AID 435003. PMA/ionomycin-induced NF-kB luciferase reporter, luminescence. inhibition, % at 4 µM. hit rate 0.53% among 330,000; in the data active means inhibition above about 50%
H9c2 TAG conf – confirmation of triacylglycerol accumulation inhibitors; shares compounds with H9c2 TAG inh; AID 651629; inhibition, % at 12.5 µM; hit rate 71% among 990; H9c2 lipid accumulation, Nile Red fluorescence; cells loaded with 200 µM oleic acid;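 active means mean inhibition across replicates of 40% or more; inactive means mean inhibition below 40%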;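 further: plate controls were DMSO only wells for no effect and Triacsin C treated wells for full effect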
* = called active by the depositor; / = no result shown.

SMILES	H9c2 TAG inh	Gli-Sufu antag	697 NFkB inh	Lipid droplet	hiPSC survival	Jurkat NFkB inh	H9c2 TAG conf
Cc1ccc(C(=O)Nc2cc(C)c(OCC(=O)N3CCOCC3)c(C)c2)cc1	63.2*	-50.0	-53.2	37.4	-7.0	-27.1	41.6*
COc1ccc2[nH]c3c(c2c1)CCN1C(=O)C(CC(=O)NCC24CC5CC(CC(C5)C2)C4)C[C@H](C(=O)N2CCOCC2)[C@@]31CCC1CCCC1 (stereo partly drawn)	71.9*	14.7	-1.2	/	-1.7	/	72.9*
CC(=O)Nc1cccc(-c2ccnc3c2CC(C)(C(=O)NCc2ccc(N(C)C)cc2)O3)c1 (stereo not drawn)	57.4*	/	/	/	-1.7	/	54.0*
O=C(Nc1ccc(/C=C/c2nc3ccccc3o2)cc1)c1c(F)cccc1F	54.4*	-87.4	-115.0	44.4	-1.6	-126.5	55.0*
CCOC(=O)c1cc(-c2ccccc2)sc1NC(=O)COC(=O)c1ccc(Cl)c(S(N)(=O)=O)c1	30.3	-7.1	-13.3	/	-1.8	-22.0	/
Oc1ccc(C[C@H]2CNC(=S)N2CC2CCCN2C[C@H](Cc2ccc(O)cc2)N2C[C@H](Cc3ccc(O)cc3)N(CC3CCCCC3)C2=S)cc1 (stereo partly drawn)	75.4*	11.6	/	/	-0.9	/	72.8*
Cc1ccc(C(=O)Cn2nnc(-c3ccccc3)n2)cc1	-4.3	-4.0	-1.6	14.7	0.0	-2.2	/
C[C@@H]1CN([C@@H](C)CO)C(=O)c2cccc(NC(=O)C3CCCCC3)c2O[C@@H]1CN(C)Cc1ccc(Cl)c(Cl)c1	54.5*	36.0	8.8	/	-2.5	3.1	70.0*
COc1ccc(NC(=O)c2coc(C)c2)cc1	/	-32.2	-6.5	-3.1	1.1	-46.4	/
CCOC(=O)COc1ccc(C(=O)Nc2cccc(Cl)c2C)cc1	-0.8	-6.4	8.9	-15.8	0.4	5.2	/
CCO[C@@H]1OC(C(=O)NCc2nc3ccccc3[nH]2)=C[C@H](c2cn(C(C)=O)c3ccccc23)[C@H]1CCCO	53.5*	16.9	18.3	12.3	5.2	27.0	28.2
O=[N+]([O-])c1ccc(/C=N/Nc2ncccc2[N+](=O)[O-])s1	64.3*	23.4	-69.1	/	-0.7	6.8	33.4
N#Cc1ccccc1S(=O)(=O)N1CCN(CC(=O)NC(=O)NC2CCCCC2)CC1	-4.8	-6.5	-4.4	/	-0.4	-0.8	/
CCCN(CCC)CCNC(=O)c1cc2c(=O)n(CC)c3ccccc3c2s1	51.6*	24.1	4.4	9.1	1.2	-37.7	68.2*
O=C(CSc1cccc2cccnc12)Nc1ccc(S(=O)(=O)N2CCOCC2)cc1	72.4*	5.5	19.4	0.0	-0.5	9.1	56.7*
O=C(O)C(Cc1ccc(O)cc1)N1C(=O)c2ccccc2C1=O (stereo not drawn)	/	8.3	9.7	/	0.0	-8.2	/
CC1(C(=O)NS(=O)(=O)C2CC2)CCN(C(=O)c2ccccc2C(F)(F)F)C1 (stereo not drawn)	8.2	/	/	/	0.1	/	/
O=C(COc1ccccc1Br)N1CCN(C(=O)c2ccco2)CC1	-15.0	-1.8	3.6	-29.6	-0.5	-10.2	/
CCOc1ccc(CCNC(=O)CN(C)S(=O)(=O)c2cccc3nsnc23)cc1OCC	50.6*	8.3	-3.0	/	5.8	5.4	43.7*
Cc1cccc(-c2ccc3[nH]c4c(c3c2)CCN2C[C@@H]([C@H](C)O)[C@@H](N(C)C(=O)Nc3ccc(F)cc3)C[C@@H]42)c1	50.1*	/	/	/	-2.2	/	47.7*
CC(C)c1cccc(C(C)C)c1OC(=O)[C@H]1OC(c2ccc(Br)cc2)=C[C@@H]1c1ccc(Br)cc1	59.0*	3.7	0.3	/	-0.9	7.0	22.7
CCOC(=O)C1=C(C)N=C2SC(C)C(=O)N2C1c1cccc(F)c1 (stereo not drawn)	-26.0	5.2	12.7	/	-1.4	-1.6	/
COC(=O)c1ccc(/C=C/c2c(-c3ccsc3)oc3ccc(N4CCOCC4)cc23)cc1	59.8*	-11.3	-5.7	/	-2.3	-18.4	54.3*
CCC(C)c1c(NS(=O)(=O)c2ccc(C)cc2)o[nH]c1=O (stereo not drawn)	-16.4	1.4	/	/	-2.2	/	/
Cc1cc(C(=O)Cn2cc(C(F)(F)F)ccc2=O)c(C)n1-c1ccccc1	/	-2.1	-17.9	-19.9	-1.0	15.8	/
SMILES	H9c2 TAG inh	Gli-Sufu antag	697 NFkB inh	Lipid droplet	hiPSC survival	Jurkat NFkB inh	H9c2 TAG conf
COc1ccc(CCN2C(=O)CS/C2=N\NC(=O)c2cccs2)cc1OC	-5.7	-4.3	9.1	-0.5	0.6	-7.4	/
COc1ccc(NC(=O)Nc2cc(C)ccn2)cc1	-5.9	-88.1	/	/	-0.6	/	/
Cc1ccnc(N2CCC(C(=O)Nc3ccc(Oc4ccccc4)cc3)CC2)n1	52.4*	-19.7	-32.8	/	-0.3	3.4	14.0
COc1ccc(-c2noc(CCCC(=O)N3CCN(c4cc(C)ccc4C)CC3)n2)cc1	-9.3	7.4	-40.3	/	-1.1	/	/
C#CCN(C[C@H]1[C@H](OC(=O)NCC2CCCCC2)[C@H](OC(=O)NCC2CCCCC2)C[C@@H](C(=O)OC)[C@H]1C(=O)OC)S(=O)(=O)c1ccc(C)cc1	81.9*	/	/	/	-0.6	/	88.8*
CCC(C)Nc1nc(-c2cccc(OC)c2O)nc2ccccc12 (stereo not drawn)	57.5*	6.8	18.3	13.9	2.1	-13.7	44.0*
CCc1nc(N)nc(N)c1-c1ccc(Cl)c(N=[N+]=[N-])c1	5.9	24.6	/	/	0.1	/	/
CCCCCCSc1ccc([C@H]2N[C@@](CC(C)C)(C(=O)OC)[C@H]3C(=O)N(C)C(=O)[C@@H]23)cc1OC	63.7*	-0.6	6.3	/	-1.8	28.2	54.9*
Cc1ccnc(NC(=O)CSc2ccc3c(c2)OCCO3)c1	-4.9	-8.5	-6.4	/	0.5	-30.7	/
COc1cc(-c2ccc3oc(-c4cccc(C)c4)c(C#CC4(O)CCCCC4)c3c2)cc(OC)c1OC	51.2*	-0.3	8.2	/	-1.8	8.8	53.4*
Cc1ccc(C(=O)O)cc1NC(=S)NC(=O)Cc1ccccc1	-3.8	-21.2	8.0	/	-1.6	-4.1	/
CCN(CC)CCCNc1nc2ccccc2c2nc(-c3ccncc3)nn12	/	2.4	8.1	/	-0.6	-36.3	/
Cc1ccc(NC(=S)N(CCCN2CCCC2)Cc2cccn2Cc2ccc(Cl)cc2)cc1C	25.0	-10.2	-3.2	-9.8	-0.8	-25.7	/
O=C(Cc1ccc(NC2=NC3CS(=O)(=O)CC3S2)cc1)NCc1ccccc1Cl (stereo not drawn)	-15.7	-2.3	9.5	-6.8	-1.4	4.0	/
Cc1cccc(NC(=O)C2CCC(CNC(=O)[C@@H]3Cc4ccccc4CN3)CC2)c1 (stereo partly drawn)	/	-19.6	-12.3	-6.9	0.8	18.3	/
COc1ccc(C2CC(=O)c3c(C)nc(N4CCN(Cc5ccccc5)CC4)nc3C2)cc1OC (stereo not drawn)	34.2	18.1	-47.2	/	0.2	-10.1	/
